PMC7741178 (Bioorganic & medicinal chemistry, 2020)

Experiments:
Assay type in all cases: cell-based
human CD4 (CD4-YFP) = human CD4 (CD4-YFP) (Homo sapiens, UniProt P01730); assay: CD4 down-modulation in CD4-YFP transfected CHO cells; conditions: for CD4 down-modulation (in words): CD4-YFP CHO cells
Summary of the method: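 CHO cells stably expressing human CD4 fused at its C-terminus to YFP were exposed for 24 h at 37 °C to 1:5 serial dilutions of test compound. Cells were washed, fixed in 1% formaldehyde, and read at once by flow cytometry (488 nm laser). YFP MFI was expressed as % of matched untreated cells, after subtracting the background of non-transfected cells. IC50 is the 50% decrease in CD4. Mean ± SD, n = 3.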

MT-4 cells = assay: Cytotoxicity in MT-4 cells; conditions: CC50 MT-4 cells / IC50 CD4 down-modulation
HIV-1 NL4.3 (X4) = assay: HIV-1 NL4.3 replication in MT-4 cells; conditions: HIV-1 NL4.3 in MT-4 cells
Summary of the method: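 MT-4 cells at 3.75×10^5 cells/mL in RPMI 1640 with 10% FBS and 2 mM L-glutamine were preincubated 15 min with test compound. HIV-1 NL4.3 (30 pg/well) was then added and cells were kept at 37 °C. On day 4, viability was read by MTS/PES at 490 and 700 nm, giving the IC50 for viral replication. Mean ± SD, n = 2 or 3.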

Row | SMILES | IC50 (human CD4 (CD4-YFP)) | therapeutic indices (CC50/IC50 for CD4) (MT-4 cells) | CD4 down-modulation (in words) (human CD4 (CD4-YFP)) | anti-HIV activity (in words) (HIV-1 NL4.3 (X4))
1 | C=C1CN(S(=O)(=O)c2ccc(C)cc2)CCc2cc(CCCC)cc(n2)CCN(S(=O)(=O)c2ccc(C)cc2)C1.Cl [Compound 3j, 13-Butyl-6-methylene-4,8-di(p-toluenesulfonyl)-4,8,15-triazabicyclo[9.3.1]pentadeca-1(15),11,13-triene] | 500 nM | exceeding 100 | – | –
2 | C=C1CN(S(=O)(=O)c2ccc(C)cc2)CCc2cc(CC(C)C)cc(n2)CCN(S(=O)(=O)c2ccc(C)cc2)C1.Cl [Compound 3k, 13-Isobutyl-6-methylene-4,8-di(p-toluenesulfonyl)-4,8,15-triazabicyclo[9.3.1]pentadeca-1(15),11,13-triene] | – | exceeding 100 | – | –
3 | Cc1ccc(S(=O)(=O)N2CCc3cc(C(C)(C)C)cc(n3)CCN(S(=O)(=O)c3ccc(C)cc3)CC2)cc1 [Compound 16, 12-tert-Butyl-4,7-bis(p-toluenenesulfonyl)-4,7,14-triazabicyclo[8.3.1]tetradeca-1(14),1 0,12-triene] | – | – | no observable | no observable
4 | C=C1CN(S(=O)(=O)c2ccc(C)cc2)Cc2cccc3cc4cccc(c4nc23)CN(S(=O)(=O)c2ccc(C)cc2)C1 [Compound 23, 9-Methylene-7,11,19-7,11-bis(p-toluenesulfonyl)-triazatetracyclo[15.3.1.0^5,20.0^13,18]henicosa-1(21),2,4,13,15,17,19-heptaene] | – | – | no observable | no observable
